What was measured:
CYP1A1 [1] = molecular target: T1, CYP1A1 (Mus musculus, UniProt P00184); experiment: Induction of CYP1A1 activity in mouse Hepa-1c1c7 cells assessed as induction ratio at 0.01 uM after 48 hrs by EROD assay relative to control; assay type: ADME, cell-based
T1 sequence (P00184 whole entry): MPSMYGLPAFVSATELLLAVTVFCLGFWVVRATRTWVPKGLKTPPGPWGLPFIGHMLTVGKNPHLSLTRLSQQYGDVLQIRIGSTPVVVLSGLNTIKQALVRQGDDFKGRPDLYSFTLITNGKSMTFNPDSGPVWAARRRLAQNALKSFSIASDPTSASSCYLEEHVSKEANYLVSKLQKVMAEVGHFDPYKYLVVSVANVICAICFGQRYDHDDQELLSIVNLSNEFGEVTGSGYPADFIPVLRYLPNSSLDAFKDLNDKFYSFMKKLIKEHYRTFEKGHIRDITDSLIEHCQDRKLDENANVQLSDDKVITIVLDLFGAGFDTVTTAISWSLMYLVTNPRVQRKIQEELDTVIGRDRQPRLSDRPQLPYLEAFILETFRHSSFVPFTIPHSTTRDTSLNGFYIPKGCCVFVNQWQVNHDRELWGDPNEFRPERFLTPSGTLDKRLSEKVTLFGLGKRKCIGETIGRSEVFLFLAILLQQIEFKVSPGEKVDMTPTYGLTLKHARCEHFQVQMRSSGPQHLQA

[2] = molecular target: NAD(P)H dehydrogenase [quinone] 1 (Mus musculus) (UniProt Q64669); experiment: Induction of NQO1 activity in mouse Hepa-1c1c7 cells assessed as induction ratio at 0.01 uM after 48 hrs by MTT assay relative to control; assay type: cell-based
Chain of NAD(P)H dehydrogenase [quinone] 1 (Mus musculus) (Q64669 whole entry): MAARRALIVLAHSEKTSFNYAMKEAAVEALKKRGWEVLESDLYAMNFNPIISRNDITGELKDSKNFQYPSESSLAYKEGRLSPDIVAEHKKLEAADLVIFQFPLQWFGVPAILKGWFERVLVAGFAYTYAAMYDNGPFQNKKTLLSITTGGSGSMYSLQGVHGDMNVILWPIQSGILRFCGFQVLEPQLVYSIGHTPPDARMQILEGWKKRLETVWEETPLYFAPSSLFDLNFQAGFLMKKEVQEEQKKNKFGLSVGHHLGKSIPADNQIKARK
How it was run: (§1)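 Hepa1c1c7 cells, 10,000 per well, 24 h, were then treated 48 h (DMSO ≤0.5%). Digitonin/EDTA lysates were assayed for menadione-dependent MTT-formazan formation using a G6P/G6PDH NADPH-generating mix with FAD at pH 7.4. The reaction ran 5 min, was stopped with dicoumarol, and read at A590. Degree of induction = (A test − blank)/(A control − blank). Ratios were read off the induction–concentration plot at the EROD test concentration.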

[3] = molecular target: NAD(P)H dehydrogenase [quinone] 1 (Mus musculus) (UniProt Q64669); experiment: Induction of NQO1 activity in mouse Hepa-1c1c7 cells assessed as drug level required to double basal enzyme activity after 48 hrs by MTT assay; assay type: cell-based
How it was run: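 Hepa1c1c7 cells were grown in α-MEM with charcoal-treated FCS, 10,000 per well, 24 h. Compound was given 48 h (DMSO ≤0.5%) over a 10–100-fold range below cytotoxic levels, up to 25 µM. Cells were lysed with digitonin/EDTA. NQO1 was assayed by menadione-driven MTT reduction (G6P/G6PDH/NADP, FAD, Tris pH 7.4), quenched with dicoumarol, A590. CD is the concentration doubling basal activity, taken from the induction–concentration plot; mean ± SD, n = 3.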

[4] = Ratio of induction of NQO1 activity to induction of CYP1A1 activity in mouse Hepa-1c1c7 cells at 0.01 uM after 48 hrs
[5] = Cytotoxicity against mouse Hepa-1c1c7 cells after 48 hrs by MTT assay; assay type: cell-based; details: hepa-1c1c7, 48 h
How it was run: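 Murine hepatoma cells in α-MEM with 10% heat- and charcoal-treated fetal calf serum, passages 6–17; MTT read-out as for the cancer lines but with 48 h compound exposure. Highest concentration tested 25 µM. IC50 from survival-versus-concentration curve; mean and SD, n = 3.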

CYP1A1 [6] = molecular target: T1, CYP1A1; experiment: Induction of CYP1A1 activity in mouse Hepa-1c1c7 cells assessed as induction ratio at 50 nM after 48 hrs by EROD assay relative to control; assay type: ADME, cell-based
How it was run: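 Hepa1c1c7 cells were seeded at 10,000 per well and grown 24 h. They were then exposed 48 h to compound (final DMSO 0.5% v/v) at about 4 × the NQO1 CD. After a PBS wash, cells got 5 µM 7-ethoxyresorufin plus 2 mM salicylamide in medium, 37 °C, 40 min. Resorufin was read at ex 530/em 590 nm, corrected for compound fluorescence. Ratio = (F treated − blank)/(F DMSO control − blank); mean ± SD, n = 3.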

[7] = molecular target: NAD(P)H dehydrogenase [quinone] 1 (Mus musculus) (UniProt Q64669); experiment: Induction of NQO1 activity in mouse Hepa-1c1c7 cells assessed as induction ratio at 50 nM after 48 hrs by MTT assay relative to control; assay type: cell-based; how it was run: as §1
[8] = Ratio of induction of NQO1 activity to induction of CYP1 activity in mouse Hepa-1c1c7 cells at 50 nM after 48 hrs

Row | SMILES | fold induction at 48 h, 0.01 µM (CYP1A1 [1]) | Ratio [2] | CD [3] | Ratio [4] | IC50 [5] | fold induction at 48 h, 0.05 µM (CYP1A1 [6]) | Ratio [7] | Ratio [8]
1 | O=c1cc(-c2ccccc2)oc2ccc3ccccc3c12 [BETA-NAPHTHOFLAVONE] | 1.13 | 1.83 | 0.028 µM | 1.62 | – | – | – | –
2 | O=C1Nc2ccccc2/C1=C1\C(=O)Nc2cc(Cl)ccc21 | – | – | – | – | > 25 µM | 2.09 | 2.88 | 1.38

From ChEMBL document CHEMBL1153905, “Functionalized 3-benzylidene-indolin-2-ones: inducers of NAD(P)H-quinone oxidoreductase 1 (NQO1) with antiproliferative activity” (Bioorg Med Chem, 2009)
